Activity calls are given as the source filed them. No cut-off for these calls is given here.
Key:
[1] = target: T1, MAP/microtubule affinity-regulating kinase 4 (Homo sapiens) (UniProt Q96L34); experiment: Inhibition of recombinant human MARK4 at 10 uM incubated for 2 hrs by [gamma32P]ATP assay
T1 sequence (whole entry): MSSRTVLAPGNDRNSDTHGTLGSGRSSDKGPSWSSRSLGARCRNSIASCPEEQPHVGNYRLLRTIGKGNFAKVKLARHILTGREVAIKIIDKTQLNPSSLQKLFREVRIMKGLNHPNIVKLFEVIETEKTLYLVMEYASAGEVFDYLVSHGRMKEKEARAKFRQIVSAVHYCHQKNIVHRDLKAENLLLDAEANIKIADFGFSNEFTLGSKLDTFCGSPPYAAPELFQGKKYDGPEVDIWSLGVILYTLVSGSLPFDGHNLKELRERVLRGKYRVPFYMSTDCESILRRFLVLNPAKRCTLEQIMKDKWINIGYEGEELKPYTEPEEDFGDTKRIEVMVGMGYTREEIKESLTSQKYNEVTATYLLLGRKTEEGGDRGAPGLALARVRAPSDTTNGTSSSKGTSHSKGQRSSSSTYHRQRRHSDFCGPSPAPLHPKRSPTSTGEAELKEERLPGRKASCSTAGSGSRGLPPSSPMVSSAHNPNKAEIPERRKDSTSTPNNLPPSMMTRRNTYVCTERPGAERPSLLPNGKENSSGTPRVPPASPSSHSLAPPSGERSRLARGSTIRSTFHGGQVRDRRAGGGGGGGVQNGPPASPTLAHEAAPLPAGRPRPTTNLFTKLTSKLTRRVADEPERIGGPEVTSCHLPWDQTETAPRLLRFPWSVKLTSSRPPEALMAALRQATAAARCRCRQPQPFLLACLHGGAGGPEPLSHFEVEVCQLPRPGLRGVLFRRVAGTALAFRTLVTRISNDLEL
Summary of the method: (§1)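 Recombinant human MARK4 was incubated 2 h at 37 °C with 1 mM cold ATP plus [γ-32P]ATP (222 TBq mmol−1), with or without compound. Released 32Pi was separated from ATP by TLC, and spots were quantified as % ATP hydrolysis relative to a 100 nM enzyme positive control. Screening was at a single 10 μM; dose-response used 0.5−10 μM.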

[2] = test system: MCF7; experiment: Induction of apoptosis in human MCF7 cells assessed as apoptotic cells at IC50 after 24 hrs by annexin V-FITC/propidium iodide staining based Flow cytometric analysis (reference value: 0.01%); type: functional
[3] = test system: HepG2; experiment: Induction of cell cycle arrest in human HepG2 cells assessed as accumulation at S phase at IC50 after 24 hrs by propidium iodide staining based Flow cytometric analysis (reference value: 25%); type: functional
[4] = test system: MCF7; experiment: Inhibition of cell migration in human MCF7 cells at IC50 after 48 hrs by phase contrast inverted microscopic based wound healing assay; type: functional
[5] = test system: MCF7; experiment: Antiproliferative activity against human MCF7 cells assessed as reduction in cell viability after 48 hrs by MTT assay; type: functional, cell-based; settings: MCF7, 48 h
Summary of the method: (§2)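 Cells plated at 9000−10 000 cells/well, grown 24 h, then exposed to 0−50 μM compound for 48 h at 37 °C in 5% CO2, followed by a standard MTT read-out. HEK-293, MCF-7 and HepG2 were kept in DMEM with 10% heat-inactivated FBS and 1% penicillin−streptomycin. Viability is expressed as % of control, mean ± SD, n = 3. Paclitaxel served as positive control.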

[6] = test system: MCF7; experiment: Induction of cell cycle arrest in human MCF7 cells assessed as accumulation at G0/G1 phase at IC50 after 24 hrs by propidium iodide staining based Flow cytometric analysis (reference value: 65%); type: functional
[7] = test system: HepG2; experiment: Antiproliferative activity against human HepG2 cells assessed as reduction in cell viability after 48 hrs by MTT assay; type: functional, cell-based; settings: HepG2, 48 h; summary of the method: as §2
[8] = target: T1, MAP/microtubule affinity-regulating kinase 4 (Homo sapiens); experiment: Binding affinity to recombinant human MARK 4 by fluorescence based Stem-Volme plot analysis
Summary of the method: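 Intrinsic fluorescence of recombinant MARK4 (10 μM) was titrated with increasing ligand, using excitation at 280 nm and emission recorded from 300−400 nm. Quenching was fitted to a modified Stern−Volmer equation, log(Fo−F)/F = log Ka + n log[L]. Ka came from the intercept and n from the slope. Three independent triplicate titrations were averaged.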

[9] = target: T1, MAP/microtubule affinity-regulating kinase 4 (Homo sapiens); experiment: (§3) Inhibition of recombinant human MARK4 incubated for 2 hrs by [gamma32P]ATP assay; summary of the method: as §1
[10] = target: T2, MAP/microtubule affinity-regulating kinase 4 (Homo sapiens, UniProt Q96L34); experiment: as §3; summary of the method: as §1
T2 sequence (Q96L34 whole entry): T1 sequence (whole entry)

[11] = test system: HepG2; experiment: Induction of apoptosis in human HepG2 cells assessed as apoptotic cells at IC50 after 24 hrs by annexin V-FITC/propidium iodide staining based Flow cytometric analysis (reference value: 2.68%); type: functional
[12] = test system: HepG2; experiment: Induction of cell cycle arrest in human HepG2 cells assessed as accumulation at G0/G1 phase at IC50 after 24 hrs by propidium iodide staining based Flow cytometric analysis (reference value: 60%); type: functional
[13] = test system: HEK293; experiment: Cytotoxicity against human HEK293 cells assessed as reduction in cell viability upto 50 uM after 48 hrs by MTT assay; type: cell-based; settings: hek293, 48 h; summary of the method: as §2
[14] = test system: MCF7; experiment: Induction of cell cycle arrest in human MCF7 cells assessed as accumulation at G2 phase at IC50 after 24 hrs by propidium iodide staining based Flow cytometric analysis (reference value: 15%); type: functional
[15] = target: T1, MAP/microtubule affinity-regulating kinase 4 (Homo sapiens); experiment: Inhibition of MARK4 in human SH-SY5Y cells assessed as reduction in tau phosphorylation at IC50 after 24 hrs by flow cytometric analysis; type: cell-based
Summary of the method: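 SH-SY5Y cells were grown in 1:1 EMEM/F12 with 10% FBS and incubated with IC50 compound. After 24 h, about 1 × 10^6 cells were collected, fixed, and stained with anti-tau primary antibody for 2−3 h at 25 °C. Phospho-tau signal was read by flow cytometry against untreated cells.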

[16] = target: T1, MAP/microtubule affinity-regulating kinase 4 (Homo sapiens); experiment: Inhibition of MARK4 in human HepG2 cells assessed as reduction in ROS level at IC50 after 5 to 6 hrs by DCFDA staining using spectroflourimetric analysis; type: cell-based
[17] = test system: HepG2; experiment: Induction of cell cycle arrest in human HepG2 cells assessed as accumulation at S phase at IC50 after 24 hrs by propidium iodide staining based Flow cytometric analysis (reference value: 15%); type: functional
[18] = target: T1, MAP/microtubule affinity-regulating kinase 4 (Homo sapiens); experiment: Inhibition of MARK4 in human MCF7 cells assessed as reduction in ROS level at IC50 after 5 to 6 hrs by DCFDA staining using spectroflourimetric analysis; type: cell-based
[19] = test system: HepG2; experiment: Induction of apoptosis in human HepG2 cells assessed as viable cells at IC50 after 24 hrs by annexin V-FITC/propidium iodide staining based Flow cytometric analysis (reference value: 97.32%); type: functional
[20] = test system: MCF7; experiment: Induction of cell cycle arrest in human MCF7 cells assessed as accumulation at S phase at IC50 after 24 hrs by propidium iodide staining based Flow cytometric analysis (reference value: 20%); type: functional
[21] = test system: MCF7; experiment: Induction of apoptosis in human MCF7 cells assessed as viable cells at IC50 after 24 hrs by annexin V-FITC/propidium iodide staining based Flow cytometric analysis (reference value: 99.99%); type: functional

## O=c1oc2c(O)c(O)cc3c(=O)oc4c(O)c(O)cc1c4c23
[1]
  inhibition: Active

## COc1c(O)cc2oc3cc(O)c(CC=C(C)C)c(O)c3c(=O)c2c1CC=C(C)C [MANGOSTIN]
[2]
  Activity: 25.9%
[3]
  Activity: 15%
[4]
  inhibition: Active
[5]
  IC50: 9.95 µM
[6]
  Activity: 83%
[7]
  IC50: 18.6 µM
[1]
  inhibition: Active
[8]
  Ka: 5.2 ×10⁷ /M
[9]
  inhibition: Dose-dependent effect
[10]
  IC50: 1.77 µM
[11]
  Activity: 19.7%
[12]
  Activity: 75%
[13]
  Activity: Non-Toxic
[14]
  Activity: 7%
[15]
  inhibition: Active
[16]
  inhibition: Active
[17]
  Activity: 10%
[18]
  inhibition: Active
[19]
  Activity: 80.3%
[20]
  Activity: 10%
[21]
  Activity: 74.1%
